Data as given in ChEMBL document CHEMBL4680186, “New azole antifungals with a fused triazinone scaffold” (Eur J Med Chem, 2020).
Calls of active or inactive are those of the source. The calls are words filed in the database; no cut-off is given here.

Tests used:
Candida albicans [1] = experiment: Antifungal activity against Candida albicans CAAL93 infected in Swiss mouse assessed as survival at 10 mg/kg, po after 14 days relative to control; type: functional; settings: 336 h, time 14 day
In short: (§1)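 Swiss mice (~25 g) immunosuppressed with prednisolone 30 mg/kg s.c. one day before challenge; day 0 i.v. infection with C. albicans blastoconidia (5.10⁶ yeast/mL, 100 µL). Oral dosing 1 h post-infection, once daily for 5 days, 10 mg/kg (CAAL93) or 15 mg/kg (DSY292), vehicle 40% DMSO/25% Tween80/35% olive oil. Mice given 50% grapefruit juice ad libitum. Survival followed 14 days (log-rank Mantel-Cox).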

[2] = Toxicity in CRL:WI rat assessed as behavioral changes at 300 mg/kg, po up to 14 days; type: organism-based; settings: in vivo, 336 h, time <=14 day
In short: (§2)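 Acute oral toxicity in rats: single gavage dose of 300 mg/kg bw (two groups). Behaviour, body weight change, toxicity signs and mortality were recorded at 30 min, 1, 2, 4 and 6 h after dosing, then daily for 14 days.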

Candida albicans [3] = experiment: Inhibition of sterol biosynthesis in Candida albicans CAAL93 assessed as eburicol level at 1 ng/ml after 18 hrs by GC-MS analysis relative to control; type: functional; parameters: scale not given: the % may be the effect or the level left
Candida albicans [4] = experiment: Inhibition of sterol biosynthesis in Candida albicans CAAL93 assessed as other sterols level at 10 ng/ml after 18 hrs by GC-MS analysis (Rvb < 1%); type: functional; parameters: scale not given: the % may be the effect or the level left
In short: (§3)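 C. albicans CAAL93 blastospores were grown 18 h at 35 °C with stirring in 50 mL Sabouraud broth, with drug added before incubation. Cells were pelleted and saponified in ethanolic KOH at 80 °C for 60 min, and sterols extracted with hexane. Analysis by GC-MS (EI 70 eV, splitless injection at 250 °C, helium carrier); sterols identified by fragmentation pattern.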

[5] = Toxicity in CRL:WI rat assessed as hunched back at 300 mg/kg, po up to 14 days; type: organism-based; settings: in vivo, 336 h, time <=14 day; in short: as §2
[6] = Toxicity in CRL:WI rat assessed as weight gain at 300 mg/kg, po up to 14 days; type: organism-based; settings: in vivo, 336 h, time <=14 day; in short: as §2
Candida albicans [7] = experiment: Inhibition of sterol biosynthesis in Candida albicans CAAL93 assessed as lanosterol level at 1 ng/ml after 18 hrs by GC-MS analysis (reference value: 1.6%); type: functional; parameters: scale not given: the % may be the effect or the level left
Candida albicans [8] = experiment: Antifungal activity against Candida albicans DSY292 harboring Erg1l G464S/R467K/Y132 mutant infected in Swiss mouse assessed as survival at 15 mg/kg, po after 10 days; type: functional, organism-based; settings: time 10.0 day; in short: as §1
Candida albicans [9] = experiment: Inhibition of sterol biosynthesis in Candida albicans CAAL93 assessed as ergostadienol level at 1 ng/ml after 18 hrs by GC-MS analysis (reference value: 1.6%); type: functional; parameters: scale not given: the % may be the effect or the level left
Candida albicans [10] = experiment: Inhibition of sterol biosynthesis in Candida albicans CAAL93 assessed as ergosterol level at 10 ng/ml after 18 hrs by GC-MS analysis (reference value: 89.7%); type: functional; parameters: scale not given: the % may be the effect or the level left; in short: as §3
Mucor circinelloides = experiment: Antifungal activity against Mucor circinelloides MURI1 assessed as reduction in microbial growth after 24 hrs by broth microdilution method; type: functional
In short: (§4)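 CLSI M38 broth microdilution in RPMI 1640 buffered to pH 7.0 with MOPS. Drugs were diluted in DMSO then medium; final range 0.032-16 mg/L. Conidia or sporangiospores came from 7-day potato dextrose agar cultures; diluted (2×) inocula were 0.9×10^4–4.7×10^4 CFU/mL. Incubation at 35 °C, read at 48 h except Zygomycetes at 24 h. MIC read visually as lowest concentration preventing 100% growth; duplicate.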

Candida albicans [11] = experiment: Inhibition of ergosterol biosynthesis in Candida albicans CAAL93 at 1 ng/ml after 18 hrs by GC-MS analysis relative to control; type: functional
Candida albicans [12] = experiment: Inhibition of ergosterol biosynthesis in Candida albicans CAAL93 after 18 hrs by GC-MS analysis; type: functional; settings: dose 1-10 ng/ml
Candida albicans [13] = experiment: Inhibition of sterol biosynthesis in Candida albicans CAAL93 assessed as 14alpha-methylfecosterol level at 10 ng/ml after 18 hrs by GC-MS analysis relative to control; type: functional; parameters: scale not given: the % may be the effect or the level left; in short: as §3
Scedosporium apiospermum = experiment: Antifungal activity against Scedosporium apiospermum SCAP1 assessed as reduction in microbial growth […] by broth microdilution method; type: functional
Candida albicans [14] = experiment: Inhibition of sterol biosynthesis in Candida albicans CAAL93 assessed as episterol level at 1 ng/ml after 18 hrs by GC-MS analysis (reference value: 2%); type: functional; parameters: scale not given: the % may be the effect or the level left
Rhizopus arrhizus [15] = experiment: Antifungal activity against Rhizopus oryzae RHPOR1 assessed as reduction in microbial growth after 24 hrs by broth microdilution method; type: functional; in short: as §4
Candida albicans [16] = experiment: Inhibition of sterol biosynthesis in Candida albicans CAAL93 assessed as other sterols level at 1 ng/ml after 18 hrs by GC-MS analysis (Rvb < 1%); type: functional; parameters: scale not given: the % may be the effect or the level left
Rhizopus arrhizus [17] = experiment: Antifungal activity against Rhizopus oryzae RHPOR2 assessed as reduction in microbial growth after 24 hrs by broth microdilution method; type: functional; in short: as §4
Candida albicans [18] = experiment: Inhibition of sterol biosynthesis in Candida albicans CAAL93 assessed as lanosterol level at 10 ng/ml after 18 hrs by GC-MS analysis (reference value: 1.6%); type: functional; parameters: scale not given: the % may be the effect or the level left; in short: as §3
[19] = system: Pichia kudriavzevii (Candida krusei); experiment: Antifungal activity against fluconazole-resistant Candida krusei CAKR8 assessed as reduction in microbial growth after 24 hrs by resazurin staining based spectrofluorometric method; settings: CAKR8, 24 h
Candida albicans [20] = experiment: Antifungal activity against Candida albicans CAAL93 infected in Swiss mouse assessed as reduction in kidney fungal burden at 10 mg/kg, po after 14 days; type: functional, organism-based; settings: time 14.0 day
[21] = Toxicity in CRL:WI rat assessed as mortality at 300 mg/kg, po up to 14 days; type: organism-based; settings: in vivo, 336 h, time <=14 day; in short: as §2
Fusarium sp. = experiment: Antifungal activity against Fusarium sp. assessed as reduction in microbial growth […] by broth microdilution method; type: functional
Candida albicans [22] = experiment: Inhibition of sterol biosynthesis in Candida albicans CAAL93 assessed as eburicol level at 10 ng/ml after 18 hrs by GC-MS analysis relative to control; type: functional; parameters: scale not given: the % may be the effect or the level left; in short: as §3
[23] = system: Pichia kudriavzevii (Candida krusei); experiment: Antifungal activity against fluconazole-resistant Candida krusei CAKR7 assessed as reduction in microbial growth after 24 hrs by resazurin staining based spectrofluorometric method; settings: CAKR7, 24 h
Candida albicans [24] = experiment: Inhibition of sterol biosynthesis in Candida albicans CAAL93 assessed as zymosterol level at 1 ng/ml after 18 hrs by GC-MS analysis (reference value: 1.6%); type: functional; parameters: scale not given: the % may be the effect or the level left
Candida albicans [25] = experiment: Antifungal activity against Candida albicans DSY292 harboring Erg1l G464S/R467K/Y132 infected in Swiss mouse assessed as reduction in kidney fungal burden at 10 mg/kg, po after 14 days; type: functional, organism-based; settings: time 14.0 day
Candida albicans [26] = experiment: Inhibition of sterol biosynthesis in Candida albicans CAAL93 assessed as fecosterol level at 1 ng/ml after 18 hrs by GC-MS analysis relative to control; type: functional; parameters: scale not given: the % may be the effect or the level left
Candida albicans [27] = experiment: Inhibition of sterol biosynthesis in Candida albicans CAAL93 assessed as ergostadienol level at 10 ng/ml after 18 hrs by GC-MS analysis (reference value: 1.6%); type: functional; parameters: scale not given: the % may be the effect or the level left; in short: as §3
Candida albicans [28] = experiment: Inhibition of ergosterol biosynthesis in Candida albicans CAAL93 at 10 ng/ml after 18 hrs by GC-MS analysis relative to control; type: functional
Candida albicans [29] = experiment: Inhibition of sterol biosynthesis in Candida albicans CAAL93 assessed as ergosterol level at 1 ng/ml after 18 hrs by GC-MS analysis (reference value: 89.7%); type: functional; parameters: scale not given: the % may be the effect or the level left

With COc1ccc(-c2cc3cnn([C@H](C)[C@](O)(Cn4cncn4)c4ccc(F)cc4F)c(=O)n3c2)cc1 the survival at 10 mg/kg (Candida albicans [1]) was 100%, the Activity [2] was “Toxic” and the Activity (Candida albicans [3]) was 1.8%. The Activity (Candida albicans [4]) was 5%, the Activity [5] was “Toxic” and the Activity [6] was “Non-Toxic”. For the same molecule, the Activity (Candida albicans [7]) was 7.7%, the Survival (Candida albicans [8]) was “Active” and the Activity (Candida albicans [9]) was 3.7%. The Activity (Candida albicans [10]) was 42%, the MIC (Mucor circinelloides) was 0.19 µg/mL and the inhibition (Candida albicans [11]) was 32%. For the same molecule, the inhibition (Candida albicans [12]) was “Dose-dependent effect”, the Activity (Candida albicans [13]) was 3.6% and the MIC (Scedosporium apiospermum) was 3 µg/mL. For the same molecule, the Activity (Candida albicans [14]) was 11%, the MIC (Rhizopus arrhizus [15]) was 0.0625 µg/mL and the Activity (Candida albicans [16]) was 8.3%. For the same molecule, the MIC (Rhizopus arrhizus [17]) was 0.094 µg/mL, the Activity (Candida albicans [18]) was 25.2% and the MIC [19] was 0.081 µg/mL. For the same molecule, the Activity (Candida albicans [20]) was “Active”, the Activity [21] was “Non-Toxic” and the MIC (Fusarium sp.) was > 16 µg/mL. The Activity (Candida albicans [22]) was 23.1%, the MIC [23] was 0.062 µg/mL and the Activity (Candida albicans [24]) was 3.3%. For the same molecule, the Activity (Candida albicans [25]) was “Active”, the Activity (Candida albicans [26]) was 3.2% and the Activity (Candida albicans [27]) was 1.1%. For the same molecule, the inhibition (Candida albicans [28]) was 53% and the Activity (Candida albicans [29]) was 61%.
